# In the library only some 2.5% were active in any assay of this set; here they are far more common.
# Tb hexokinase – Trypanosoma brucei hexokinase 1 inhibitors, primary screen, biochemical, G6PDH-coupled NADH absorbance, MLSCN library; hexokinase 1 [Trypanosoma brucei]; recombinant TbHK1, G6PDH-coupled NADH A340; inhibition, % at 10 µM; 220,000 compounds, 0.11% hits;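 active means inhibition of 50% or more in the single-dose primary screen; inactive means inhibition below 50%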
# PfGluPho inh – PfG6PD enzyme inhibitors, primary screen, biochemical, fluorescence intensity, uHTS. glucose-6-phosphate dehydrogenase-6-phosphogluconolactonase (Plasmodium falciparum 3D7). PfGluPho enzyme, NADPH resazurin-diaphorase fluorescence. inhibition, % at 20 µM. 350,000 compounds, 0.78% hits;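 active means inhibition reaching at least a set limit at 20 µM in the primary screen, cut at about 59% in these data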;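 further: 0% = DMSO wells with substrate and 100% = DMSO wells lacking glucose-6-phosphate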
# PHOSPHO1 block – PubChem AID 1565; Phosphoethanolamine/phosphocholine phosphatase (Homo sapiens), Q8TCT1; recombinant PHOSPHO1, absorbance phosphatase assay; inhibition, % at 13.3 µM; 290,000 compounds, 1.1% hits; in the data active means inhibition above about 60%
# EP2 mod – EP2 receptor modulators, cAMP readout, primary screen, cell-based, HTRF cAMP, PGE2 stimulation; Prostaglandin E2 receptor EP2 subtype (Homo sapiens), P43116; EP2-expressing cells, cAMP HTRF FRET, PGE2 co-stimulation; induction, % at 25 µM; 260,000 compounds, 0.83% hits;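 active means compounds whose cAMP rise, as percent of the full-agonist control response, exceeds 60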;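 further: rat C6 glioma line stably carrying human EP2 under a CMV promoter; the protocol text gives 20 µM as final concentration; 100% = response of wells given 1 µM PGE2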
# Target sequence (P43116 whole entry, looked up): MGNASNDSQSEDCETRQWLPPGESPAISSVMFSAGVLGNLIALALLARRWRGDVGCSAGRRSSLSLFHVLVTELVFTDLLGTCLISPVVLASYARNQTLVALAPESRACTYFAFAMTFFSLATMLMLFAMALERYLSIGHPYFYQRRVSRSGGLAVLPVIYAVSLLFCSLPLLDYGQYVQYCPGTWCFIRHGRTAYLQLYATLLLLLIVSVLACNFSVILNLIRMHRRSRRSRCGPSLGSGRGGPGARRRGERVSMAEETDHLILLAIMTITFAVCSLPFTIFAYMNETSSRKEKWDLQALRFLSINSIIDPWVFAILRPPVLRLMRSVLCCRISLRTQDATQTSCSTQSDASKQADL
# HKDC1 inh – HKDC1 hexokinase inhibitors, primary screen, biochemical, fluorescence, uHTS. Q2TB90. recombinant HKDC1, G6PDH/diaphorase resazurin coupled fluorescence. inhibition, % at 20 µM. 340,000 compounds, 0.16% hits. AID 493160, 2011;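 active means inhibition above about 35% when tested at 20 µM, limit read from the data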;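 further: plate controls were DMSO wells with enzyme for no effect and DMSO wells lacking enzyme for full effect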
#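 Material: recombinant HKDC1 hexokinase; Amount: HKDC1 at 5 µg/mL; Medium: Tris pH 8.0 buffer with MgCl2, Tween-20, BSA, BME; Schedule: 90 min reaction incubation at room temperature, dark; Technique: coupled resazurin fluorescence, excitation 525 nm, emission 613 nm.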
# EP2 antag – human EP2 receptor antagonists, primary screen, TR-FRET cAMP, C6 glioma cells | AID 1422, 2008 | Prostaglandin E2 receptor EP2 subtype (Homo sapiens), P43116 | C6 glioma cells expressing human EP2; cells stimulated with saturating PGE2 | inhibition, % at 25 µM | 260,000 compounds, 0.52% hits;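 active means percent inhibition above 40 after rounding to a whole number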;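 further: rat C6 glioma host cells with rolipram phosphodiesterase inhibitor present; the protocol text gives 20 µM as final concentration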
# HKDC1 act conf – HKDC1 hexokinase activators, confirmation, biochemical, single concentration | shares compounds with HKDC1 inh | 740 compounds, 14% hits | recombinant HKDC1, G6PDH/diaphorase resazurin fluorescence; active compounds read low | AID 504708, 2011 | inhibition, % at 20 µM;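 active means inhibition at or below a set negative limit, negative inhibition meaning the enzyme was activated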
# PfGluPho conf – PfG6PD inhibitors, hit retest, confirmation, biochemical, fluorescence intensity, single concentration. inhibition, % at 20 µM. shares compounds with PfGluPho inh. recombinant PfGluPho, NADPH-diaphorase-resazurin fluorescence. 2,400 compounds, 34% hits;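 active means inhibition of at least 50% at 20 µM in any single replicate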;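 further: 0% = DMSO with substrate and 100% = DMSO lacking glucose-6-phosphate substrate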
# Diaph ctr 10uM – diaphorase inhibitors and chemical oxidizers, confirmation, counter-screen for P. falciparum G6PD inhibitor project, biochemical, fluorescence intensity, 10 µM NADPH | shares compounds with PfGluPho inh | diaphorase-coupled resazurin reduction, NADPH 10 uM | inhibition, % at 20 µM | 820 compounds, 39% hits | AID 504862, 2011;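 active means average inhibition reaching 50% or more with the compound at 20 µM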;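 further: resorufin red fluorescence formed as diaphorase reduces resazurin using NADPH; 0% = DMSO with enzyme and 100% = DMSO without enzyme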
# Diaphorase 30uM – diaphorase inhibitors and chemical oxidizers, confirmation, counter-screen for P. falciparum G6PD inhibitor project, biochemical, fluorescence intensity, 30 µM NADPH. shares compounds with PfGluPho inh. Diaphorase/resazurin coupled assay, resorufin fluorescence. inhibition, % at 20 µM. 820 compounds, 29% hits. AID 504863, 2011;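 active means inhibition averaging 50% or more, tested at 20 µM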;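 further: 0% = DMSO with enzyme and 100% = DMSO wells lacking diaphorase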
# An asterisk follows results filed as active; . = no result shown; ! = not confirmed by another sample.
SMILES,Tb hexokinase,PfGluPho inh,PHOSPHO1 block,EP2 mod,HKDC1 inh,EP2 antag,HKDC1 act conf,PfGluPho conf,Diaph ctr 10uM,Diaphorase 30uM
COc1ccc(OCC(=O)OCC(=O)NC2CCCCC2C)cc1 (stereo not given),.,13,.,.,-5,.,.,.,.,.
CC1=NOC(=O)/C1=C\c1ccc(-c2cccc(Cl)c2)o1,16,72*,0,-35,38*,109*,3,11,.,.
C[n+]1c2cc(N)ccc2cc2ccc(N)cc21,.,78*,.,19,44*!,20,-20,19,.,.
O=C1OC(c2ccc3ccccc3c2O)(c2ccc3ccccc3c2O)c2ccccc21,.,75*,.,.,36*,.,15,57*,15,11
O=C1C=CC(=O)c2c(O)c(N3CCN(CCO)CC3)c(Cl)c(O)c21,.,103*,.,.,32,.,10,89*,54*,57*
N=C1N(/N=C/c2ccccc2)C(=Nc2ccccc2)C(=S)N1c1ccccc1,-19,17,2,-40,-49,5,-32,.,.,.
O=C(CNC(=O)c1cccs1)N/N=C/c1ccc(O)cc1O,-33,-28,28,20,-46,8,-26,.,.,.
Cc1ccc2oc(C(=O)N3CCC(N4CCSCC4)CC3)c(C)c2c1,.,1,24,.,35*,.,-13,.,.,.
Cc1ccc(NC(=O)CS(=O)CC(=O)Nc2ccc3c(c2)OCCO3)cc1Cl (stereo not given),.,.,.,-46,.,11,.,.,.,.
COc1ccc(S(=O)(=O)/N=C2\C=C(Nc3ccc(O)cc3)C(=O)c3ccccc32)cc1,.,109*,4,.,42*,.,27,52*,40,48
Cc1ccc(C)c(-n2nnnc2Sc2nnnn2-c2ccccc2)c1,1,-5,.,19,47*,5,39,.,.,.
Cc1ccc2oc(=O)c3cnn(CC(=O)N4CCc5ccccc5C4)c3c2c1,2,-49,-7,-4,-40,6,-51*,.,.,.
NS(=O)(=O)c1cccc(NC(=O)c2cc3ccccc3o2)c1,1,21,-3,-6,-9,17,.,.,.,.
COc1cc(NC2CCCCC2O)c2nc(-c3ccc(Cl)cc3)ccc2c1 (stereo not given),-20,61*,12,28,23,16,.,42,.,.
O=C(N1CCC(n2nnc3ccccc3c2=O)CC1)C1(c2ccccc2)CC1,.,.,.,-11,.,12,.,.,.,.
CCOCc1nnc(NC(=O)c2cc3cccc(C)c3nc2C)s1,.,.,.,-15,.,3,.,.,.,.
Cc1cc(-c2ccccc2)nc(Oc2cccc(C(F)(F)F)c2)c1S(C)(=O)=O,-1,15,18,46,-1,11,.,.,.,.
O=C1C(O)=CC(=C(c2ccccc2)c2ccccc2)c2ccccc21,.,117*,.,.,78*,.,18,-25,.,.
CCCc1nc2oc3c(OC)ncnc3c2c2c1COC(C)(C)C2,-1,46,-3,37,37*,6,42,.,.,.
OCc1ccccc1CNCc1ccccc1,1,2,1,-14,-4,15,.,.,.,.
CCn1c(SCC(=O)Nc2ccccc2C(F)(F)F)nc2c1c(=O)n(C)c(=O)n2C,.,.,.,-3,.,8,.,.,.,.
